Source: ChEMBL document CHEMBL1132273, “Subtype-selective N-methyl-D-aspartate receptor antagonists: synthesis and biological evaluation of 1-(arylalkynyl)-4-benzylpiperidines” (J Med Chem, 1999)
pIC50: −log10 of the molar value.

How the values were obtained:
[1] = target: D(2) dopamine receptor (Rattus norvegicus, UniProt P61169); experiment: Binding affinity against Dopamine receptor D2 from rat using [3H]raclopride as radioligand
In short: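 Washed Sprague–Dawley rat striatal membranes (200 μg protein) incubated with 3 nM [3H]raclopride in 120 mM NaCl/5 mM KCl/50 mM Tris-HCl pH 7.4, 60 min at room temperature. Nine concentrations in duplicate, 1% DMSO final. Nonspecific binding with 300 μM sulpiride.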

[2] = target: T1, Glutamate NMDA receptor; Grin1/Grin2a (Rattus norvegicus, UniProt P35439+Q00959); experiment: Antagonistic activity against rat N-methyl-D-aspartate glutamate receptor 1/2A, expressed in Xenopus oocytes; format: functional, cell-based, Oocyte
In short: (§1)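 Two-electrode voltage clamp at -70 mV in nominally Ca2+-free Ringer (NaCl 115, KCl 2, BaCl2 1.8, HEPES 5 mM, pH 7.4). Drugs are given by bath perfusion at 7–10 mL/min, with final DMSO 0.1–1%. Inhibition of NMDA responses is measured, and IC50 is fitted from partial 3–5 point concentration–inhibition curves with a free residual minimum. Mean ± SEM, n as reported.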

[3] = target: T2, Glutamate NMDA receptor; Grin1/Grin2c (Rattus norvegicus, UniProt P35439+Q00961); experiment: Antagonistic activity against rat N-methyl-D-aspartate glutamate receptor 1/2C expressed in Xenopus oocytes; format: functional, cell-based, Oocyte; in short: as §1
[4] = target: T3, Adrenergic receptor alpha-1 (Rattus norvegicus, UniProt P15823+P23944+P43140); experiment: The compound was tested for binding affinity against Alpha-1 adrenergic receptor from rat using [3H]prazosin as radioligand; format: protein assay
T3 sequence (P15823 whole entry): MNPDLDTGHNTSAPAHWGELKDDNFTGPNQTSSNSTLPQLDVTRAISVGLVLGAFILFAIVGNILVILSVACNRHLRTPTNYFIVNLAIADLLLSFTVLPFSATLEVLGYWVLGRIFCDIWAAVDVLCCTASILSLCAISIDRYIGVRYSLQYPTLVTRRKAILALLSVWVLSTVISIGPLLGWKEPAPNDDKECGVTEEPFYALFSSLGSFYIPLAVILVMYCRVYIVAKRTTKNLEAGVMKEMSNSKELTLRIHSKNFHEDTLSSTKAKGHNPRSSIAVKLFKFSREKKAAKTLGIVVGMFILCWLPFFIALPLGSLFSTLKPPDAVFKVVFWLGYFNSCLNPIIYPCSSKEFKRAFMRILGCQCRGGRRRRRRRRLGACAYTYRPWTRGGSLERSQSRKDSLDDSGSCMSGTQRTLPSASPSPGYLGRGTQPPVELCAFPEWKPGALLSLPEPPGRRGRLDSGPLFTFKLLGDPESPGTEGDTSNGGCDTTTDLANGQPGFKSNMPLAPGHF
T3 sequence (P23944 whole entry): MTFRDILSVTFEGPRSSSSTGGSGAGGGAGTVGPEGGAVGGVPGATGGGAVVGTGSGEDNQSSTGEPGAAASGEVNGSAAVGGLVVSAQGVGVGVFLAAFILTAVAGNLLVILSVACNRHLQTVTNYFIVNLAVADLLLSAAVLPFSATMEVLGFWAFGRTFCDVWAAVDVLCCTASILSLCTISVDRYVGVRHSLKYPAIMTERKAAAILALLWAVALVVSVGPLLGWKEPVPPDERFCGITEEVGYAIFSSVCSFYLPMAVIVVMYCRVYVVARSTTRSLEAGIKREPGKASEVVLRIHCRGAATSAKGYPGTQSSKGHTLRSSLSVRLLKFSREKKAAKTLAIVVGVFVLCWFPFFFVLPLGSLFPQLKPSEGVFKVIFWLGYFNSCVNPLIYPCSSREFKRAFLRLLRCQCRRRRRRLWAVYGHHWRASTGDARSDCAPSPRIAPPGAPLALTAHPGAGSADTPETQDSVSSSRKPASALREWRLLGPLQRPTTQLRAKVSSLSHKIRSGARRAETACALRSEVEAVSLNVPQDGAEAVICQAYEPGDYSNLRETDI
T3 sequence (P43140 whole entry): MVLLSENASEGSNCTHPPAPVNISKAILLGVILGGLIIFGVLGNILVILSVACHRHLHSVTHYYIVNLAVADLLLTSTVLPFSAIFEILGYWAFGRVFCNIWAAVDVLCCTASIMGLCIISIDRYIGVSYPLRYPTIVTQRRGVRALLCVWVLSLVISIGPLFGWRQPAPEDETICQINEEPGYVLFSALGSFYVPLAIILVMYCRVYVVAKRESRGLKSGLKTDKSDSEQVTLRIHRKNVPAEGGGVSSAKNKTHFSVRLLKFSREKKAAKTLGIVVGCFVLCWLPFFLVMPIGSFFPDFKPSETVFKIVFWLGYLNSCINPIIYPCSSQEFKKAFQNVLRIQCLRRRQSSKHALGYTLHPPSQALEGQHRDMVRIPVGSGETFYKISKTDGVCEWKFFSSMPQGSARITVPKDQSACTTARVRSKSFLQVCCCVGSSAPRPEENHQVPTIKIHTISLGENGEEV
In short: (§2)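 Rat cortical membranes (Sprague–Dawley, triple-washed; 200 μg protein) incubated with 0.8 nM [3H]prazosin in 140 mM NaCl/5 mM MgCl2/50 mM Tris-HCl pH 7.4, 60 min at room temperature. Nine concentrations in duplicate, 1% DMSO final. Nonspecific binding defined by 10 μM phentolamine.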

[5] = target: T4, Glutamate NMDA receptor; Grin1/Grin2b (Rattus norvegicus, UniProt P35439+Q00960); experiment: Antagonistic activity against rat N-methyl-D-aspartate glutamate receptor 1/2B expressed in Xenopus oocytes; format: functional, cell-based, Oocyte
In short: (§3)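 Cloned NR1A/2B receptors in oocytes, recorded by two-electrode voltage clamp at -70 mV in nominally Ca2+-free Ringer (pH 7.4). Drugs are bath perfused, with final DMSO 0.1–1%. IC50 for inhibition of NMDA responses is fitted from partial 3–5 point curves, with the residual fractional response ('min') fixed at 0.15. Mean ± SEM.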

[6] = target: T1, Glutamate NMDA receptor; Grin1/Grin2a; experiment: Antagonistic activity against rat NR1A/2A receptor, expressed in Xenopus oocytes; format: functional, cell-based, Oocyte; in short: as §1
[7] = target: T2, Glutamate NMDA receptor; Grin1/Grin2c; experiment: The compound was tested for antagonistic activity against rat NR1A/2C receptor expressed in Xenopus oocytes; format: functional, cell-based, Oocyte
In short: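 Drugs are given by bath perfusion at 7–10 mL/min, with final DMSO 0.1–1%. Inhibition of NMDA responses is measured, and IC50 is fitted from partial 3–5 point concentration–inhibition curves with a free residual minimum. Mean ± SEM, n as reported.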

[8] = target: T4, Glutamate NMDA receptor; Grin1/Grin2b; experiment: Antagonistic activity against rat NR1A/2B receptor expressed in Xenopus oocytes; format: functional, cell-based, Oocyte; in short: as §3
[9] = target: T3, Adrenergic receptor alpha-1; experiment: Binding affinity against alpha-1 adrenergic receptor from rat using [3H]-prazosin as radioligand; format: protein assay; in short: as §2
[10] = Antagonistic activity against rat NR1A/2A receptor, expressed in Xenopus oocytes.; format: functional, cell-based; settings: Oocyte; in short: as §1

Sequence of D(2) dopamine receptor (P61169 whole entry): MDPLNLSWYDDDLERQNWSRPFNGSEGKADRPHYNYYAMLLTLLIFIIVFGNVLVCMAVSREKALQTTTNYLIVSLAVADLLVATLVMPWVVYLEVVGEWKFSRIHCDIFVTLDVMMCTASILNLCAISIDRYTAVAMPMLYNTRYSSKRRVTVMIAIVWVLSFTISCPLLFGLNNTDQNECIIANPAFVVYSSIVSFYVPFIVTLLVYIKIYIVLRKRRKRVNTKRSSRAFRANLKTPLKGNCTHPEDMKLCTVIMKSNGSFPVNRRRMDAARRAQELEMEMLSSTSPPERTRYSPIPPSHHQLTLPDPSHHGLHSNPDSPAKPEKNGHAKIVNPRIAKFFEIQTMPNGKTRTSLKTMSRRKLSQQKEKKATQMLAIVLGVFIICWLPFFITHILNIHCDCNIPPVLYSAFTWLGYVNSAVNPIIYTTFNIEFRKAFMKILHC
T1 sequence (Q00959 whole entry, other chains not shown, the tested form may be a part): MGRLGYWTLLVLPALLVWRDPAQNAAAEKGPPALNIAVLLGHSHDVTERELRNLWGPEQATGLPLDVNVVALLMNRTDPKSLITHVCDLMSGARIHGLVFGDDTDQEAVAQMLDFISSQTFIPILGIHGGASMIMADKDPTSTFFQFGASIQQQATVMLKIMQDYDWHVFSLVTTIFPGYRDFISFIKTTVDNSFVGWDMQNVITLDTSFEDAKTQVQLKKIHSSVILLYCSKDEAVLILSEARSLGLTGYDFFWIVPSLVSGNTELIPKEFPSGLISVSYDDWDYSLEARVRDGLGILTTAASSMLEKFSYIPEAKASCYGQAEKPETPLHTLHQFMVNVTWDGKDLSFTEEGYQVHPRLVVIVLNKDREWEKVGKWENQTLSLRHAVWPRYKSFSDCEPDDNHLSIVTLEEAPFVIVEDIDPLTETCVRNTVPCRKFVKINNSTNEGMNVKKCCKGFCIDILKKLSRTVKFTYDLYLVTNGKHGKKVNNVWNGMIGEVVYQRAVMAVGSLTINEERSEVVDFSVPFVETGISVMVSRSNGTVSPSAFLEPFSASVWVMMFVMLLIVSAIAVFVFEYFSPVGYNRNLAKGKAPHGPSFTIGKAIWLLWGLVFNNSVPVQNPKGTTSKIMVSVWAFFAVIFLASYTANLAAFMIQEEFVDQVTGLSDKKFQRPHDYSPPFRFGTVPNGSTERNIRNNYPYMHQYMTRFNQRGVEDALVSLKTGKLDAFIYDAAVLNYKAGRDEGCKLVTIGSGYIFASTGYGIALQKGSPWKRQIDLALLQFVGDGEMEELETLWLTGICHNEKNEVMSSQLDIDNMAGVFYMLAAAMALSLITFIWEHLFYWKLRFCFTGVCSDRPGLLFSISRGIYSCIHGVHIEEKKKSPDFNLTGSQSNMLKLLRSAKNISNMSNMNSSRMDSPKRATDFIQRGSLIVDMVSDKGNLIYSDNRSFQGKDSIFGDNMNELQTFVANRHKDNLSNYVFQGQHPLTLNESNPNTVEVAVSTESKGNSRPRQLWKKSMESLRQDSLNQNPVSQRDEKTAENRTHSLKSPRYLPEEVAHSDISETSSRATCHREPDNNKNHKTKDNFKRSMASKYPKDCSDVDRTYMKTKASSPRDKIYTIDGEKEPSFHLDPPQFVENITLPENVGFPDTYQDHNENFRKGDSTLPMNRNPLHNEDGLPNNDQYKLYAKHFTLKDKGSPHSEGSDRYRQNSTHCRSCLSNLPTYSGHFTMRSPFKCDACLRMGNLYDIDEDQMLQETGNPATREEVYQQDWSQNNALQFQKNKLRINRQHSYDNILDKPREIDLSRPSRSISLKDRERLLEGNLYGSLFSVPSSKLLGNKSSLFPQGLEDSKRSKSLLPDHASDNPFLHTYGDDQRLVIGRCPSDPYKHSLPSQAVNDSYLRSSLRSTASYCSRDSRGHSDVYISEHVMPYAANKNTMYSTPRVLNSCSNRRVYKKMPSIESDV
T2 sequence (Q00961 whole entry, other chains not shown): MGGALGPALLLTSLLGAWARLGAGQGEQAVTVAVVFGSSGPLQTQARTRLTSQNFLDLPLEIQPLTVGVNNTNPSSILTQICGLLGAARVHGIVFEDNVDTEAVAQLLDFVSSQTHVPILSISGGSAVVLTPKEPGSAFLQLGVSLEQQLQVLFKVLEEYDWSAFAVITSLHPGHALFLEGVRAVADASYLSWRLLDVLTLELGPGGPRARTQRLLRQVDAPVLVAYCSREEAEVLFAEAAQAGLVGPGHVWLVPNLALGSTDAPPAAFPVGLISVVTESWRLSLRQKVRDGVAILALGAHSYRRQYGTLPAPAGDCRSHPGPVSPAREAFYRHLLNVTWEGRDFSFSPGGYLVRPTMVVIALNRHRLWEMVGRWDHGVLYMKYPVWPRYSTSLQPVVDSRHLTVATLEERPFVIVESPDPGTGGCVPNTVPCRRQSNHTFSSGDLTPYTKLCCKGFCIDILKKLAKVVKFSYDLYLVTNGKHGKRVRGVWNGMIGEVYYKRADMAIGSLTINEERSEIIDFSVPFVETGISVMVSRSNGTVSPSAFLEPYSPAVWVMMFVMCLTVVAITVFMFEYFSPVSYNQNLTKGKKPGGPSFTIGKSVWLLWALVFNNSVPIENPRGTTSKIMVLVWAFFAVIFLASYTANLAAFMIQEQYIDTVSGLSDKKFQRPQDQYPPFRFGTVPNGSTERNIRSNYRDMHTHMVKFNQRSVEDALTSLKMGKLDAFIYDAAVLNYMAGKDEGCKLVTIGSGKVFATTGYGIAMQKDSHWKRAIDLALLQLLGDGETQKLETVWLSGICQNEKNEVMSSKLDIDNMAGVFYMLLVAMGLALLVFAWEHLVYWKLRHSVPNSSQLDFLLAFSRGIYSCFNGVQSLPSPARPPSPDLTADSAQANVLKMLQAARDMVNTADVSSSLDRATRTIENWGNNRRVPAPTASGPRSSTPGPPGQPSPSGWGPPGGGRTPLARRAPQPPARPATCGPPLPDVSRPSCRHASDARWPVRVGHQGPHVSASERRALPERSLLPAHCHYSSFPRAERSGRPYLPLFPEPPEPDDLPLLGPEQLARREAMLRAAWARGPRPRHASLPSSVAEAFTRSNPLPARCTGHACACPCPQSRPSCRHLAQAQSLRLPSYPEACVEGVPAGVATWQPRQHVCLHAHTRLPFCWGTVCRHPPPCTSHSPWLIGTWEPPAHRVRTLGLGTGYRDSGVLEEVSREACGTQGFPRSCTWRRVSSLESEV
T4 sequence (Q00960 whole entry, other chains not shown, the tested form may be a part): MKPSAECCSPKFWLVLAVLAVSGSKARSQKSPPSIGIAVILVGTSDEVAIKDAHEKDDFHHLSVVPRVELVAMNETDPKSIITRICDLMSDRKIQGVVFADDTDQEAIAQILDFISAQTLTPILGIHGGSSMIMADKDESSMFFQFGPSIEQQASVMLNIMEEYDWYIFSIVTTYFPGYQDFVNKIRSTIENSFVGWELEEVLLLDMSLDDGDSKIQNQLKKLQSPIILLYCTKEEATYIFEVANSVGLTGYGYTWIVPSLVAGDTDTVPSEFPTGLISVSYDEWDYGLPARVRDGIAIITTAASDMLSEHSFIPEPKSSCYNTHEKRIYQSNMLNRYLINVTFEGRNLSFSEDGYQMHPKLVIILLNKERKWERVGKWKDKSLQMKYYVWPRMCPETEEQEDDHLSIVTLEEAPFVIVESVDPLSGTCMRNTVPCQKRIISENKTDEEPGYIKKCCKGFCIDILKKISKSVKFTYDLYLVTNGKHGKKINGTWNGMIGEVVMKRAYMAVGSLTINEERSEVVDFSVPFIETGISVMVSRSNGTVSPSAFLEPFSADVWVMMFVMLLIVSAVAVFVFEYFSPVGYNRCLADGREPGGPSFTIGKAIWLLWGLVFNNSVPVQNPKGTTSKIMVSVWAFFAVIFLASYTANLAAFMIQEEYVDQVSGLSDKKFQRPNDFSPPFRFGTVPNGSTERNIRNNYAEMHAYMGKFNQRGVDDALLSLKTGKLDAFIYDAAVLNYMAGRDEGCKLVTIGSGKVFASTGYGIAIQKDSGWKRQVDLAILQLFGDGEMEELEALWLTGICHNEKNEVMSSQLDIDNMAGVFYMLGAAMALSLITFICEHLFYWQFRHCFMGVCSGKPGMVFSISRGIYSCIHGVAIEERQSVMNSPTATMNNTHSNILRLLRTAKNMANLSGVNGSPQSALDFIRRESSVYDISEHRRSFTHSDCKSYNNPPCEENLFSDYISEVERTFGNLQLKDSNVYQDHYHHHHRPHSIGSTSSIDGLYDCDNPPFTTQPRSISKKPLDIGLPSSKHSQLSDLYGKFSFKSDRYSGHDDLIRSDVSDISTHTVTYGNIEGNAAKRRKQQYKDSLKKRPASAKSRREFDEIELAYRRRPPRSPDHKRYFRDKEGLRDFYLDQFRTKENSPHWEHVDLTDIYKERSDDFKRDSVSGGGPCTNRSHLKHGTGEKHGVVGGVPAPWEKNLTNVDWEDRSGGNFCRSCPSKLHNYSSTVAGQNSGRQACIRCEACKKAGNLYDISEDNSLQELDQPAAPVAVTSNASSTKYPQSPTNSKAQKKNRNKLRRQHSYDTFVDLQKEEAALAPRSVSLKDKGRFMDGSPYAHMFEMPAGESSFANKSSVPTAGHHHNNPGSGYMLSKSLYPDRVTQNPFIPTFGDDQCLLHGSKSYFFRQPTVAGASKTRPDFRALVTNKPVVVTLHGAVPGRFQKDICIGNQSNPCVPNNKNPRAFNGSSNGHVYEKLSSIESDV

SMILES: CNc1ccc(C#CCCN2CCC(Cc3ccccc3)CC2)cc1
- pIC50 [1]: 6.52
- pIC50 [2]: 4.08
- pIC50 [3]: < 4.00
- IC50 [4]: 1 µM
- pIC50 [5]: 6.34

SMILES: Fc1ccc(C#CCCN2CCC(Cc3ccccc3)CC2)cc1
- pIC50 [6]: < 4.00
- pIC50 [7]: < 4.00
- pIC50 [8]: 5.57

SMILES: O=[N+]([O-])c1ccc(C#CCCN2CCC(Cc3ccccc3)CC2)cc1
- pIC50 [6]: < 4.00
- pIC50 [7]: < 4.00

SMILES: Nc1ccc(C#CCCN2CCC(Cc3ccccc3)CC2)cc1N
- pIC50 [1]: 5.96
- pIC50 [6]: < 4.00
- IC50 [9]: 1 µM
- pIC50 [7]: < 4.00
- pIC50 [8]: 6.72

SMILES: CC(=O)Nc1ccc(C#CCN2CCC(Cc3ccccc3)CC2)cc1
- pIC50 [2]: 4.25
- pIC50 [3]: < 4.00
- pIC50 [5]: 4.89

SMILES: Nc1ccc(C#CCCN2CCC(O)(Cc3ccccc3)CC2)cc1
- pIC50 [1]: 4.82
- pIC50 [6]: < 4.00
- IC50 [9]: 63 µM
- pIC50 [8]: 6.08

SMILES: Clc1cccc(C#CCCN2CCC(Cc3ccccc3)CC2)c1
- pIC50 [6]: < 4.00
- pIC50 [7]: < 4.00
- pIC50 [8]: 5.42

SMILES: Nc1ccc(C#CCCN2CCC(O)(Cc3ccc(F)cc3)CC2)cc1
- pIC50 [1]: 5.10
- pIC50 [6]: 4.54
- IC50 [9]: 31 µM
- pIC50 [7]: < 4.00
- pIC50 [8]: 6.19

SMILES: Nc1ccc(C#CCN2CCC(Cc3ccccc3)CC2)cc1
- pIC50 [6]: < 4.00
- pIC50 [7]: < 4.00

SMILES: CS(=O)(=O)Nc1ccc(C#CCN2CCC(Cc3ccccc3)CC2)cc1
- pIC50 [1]: 4.92
- pIC50 [2]: < 4.00
- pIC50 [3]: < 4.00
- IC50 [4]: 2.2 µM
- pIC50 [5]: 6.82

SMILES: NCc1cccc(C#CCCN2CCC(Cc3ccccc3)CC2)c1
- pIC50 [1]: 6.52
- pIC50 [3]: < 4.00
- IC50 [4]: 0.8 µM
- pIC50 [5]: 6.28

SMILES: Cc1ccc(C#CCCN2CCC(Cc3ccccc3)CC2)cc1
- pIC50 [6]: 4.38
- pIC50 [7]: < 4.00
- pIC50 [8]: 5.38

SMILES: Nc1ccccc1C#CCCN1CCC(Cc2ccccc2)CC1
- pIC50 [6]: 4.15
- pIC50 [7]: < 4.00
- pIC50 [8]: 5.96

SMILES: COc1ccc(C#CCCN2CCC(Cc3ccccc3)CC2)cc1
- pIC50 [6]: < 4.00
- pIC50 [7]: < 4.00
- pIC50 [8]: 5.59

SMILES: Nc1cccc(C#CCCN2CCC(Cc3ccccc3)CC2)c1
- pIC50 [6]: < 4.00
- pIC50 [7]: < 4.00
- pIC50 [8]: 5.96

SMILES: CS(=O)(=O)Nc1ccc(C#CCCCN2CCC(Cc3ccccc3)CC2)cc1
- pIC50 [1]: 5.64
- pIC50 [2]: < 4.00
- pIC50 [3]: < 4.00
- IC50 [4]: 1.1 µM
- pIC50 [5]: 6.55

SMILES: Nc1ccc(C#CCCCN2CCC(Cc3ccccc3)CC2)cc1
- pIC50 [6]: 4.92
- pIC50 [7]: < 4.00
- pIC50 [8]: 6.42

SMILES: C(#Cc1ccccc1)CCN1CCC(Cc2ccccc2)CC1
- pIC50 [10]: < 4.00
- pIC50 [8]: 5.33

SMILES: Oc1ccc(C#CCN2CCC(Cc3ccccc3)CC2)cc1
- pIC50 [1]: 5.77
- pIC50 [6]: < 4.00
- IC50 [9]: 1.5 µM
- pIC50 [7]: < 4.00
- pIC50 [8]: 7.00

SMILES: Clc1ccccc1C#CCCN1CCC(Cc2ccccc2)CC1
- pIC50 [6]: 4.07
- pIC50 [7]: < 4.00
- pIC50 [8]: 5.92

SMILES: Nc1ccc(C#CCCN2CCC(Cc3ccc(Cl)cc3)CC2)cc1
- pIC50 [8]: 5.92

SMILES: Nc1ccc(C#CCCN2CCC(Cc3ccc(F)cc3)CC2)cc1
- pIC50 [1]: 6.40
- pIC50 [6]: 4.15
- IC50 [9]: 0.7 µM
- pIC50 [7]: < 4.00
- pIC50 [8]: 6.59

SMILES: CC(=O)Nc1ccc(C#CCCCN2CCC(Cc3ccccc3)CC2)cc1
- pIC50 [2]: < 4.00
- pIC50 [3]: < 4.00
- pIC50 [5]: 5.85

SMILES: Clc1ccc(C#CCCN2CCC(Cc3ccccc3)CC2)cc1
- pIC50 [6]: 4.33
- pIC50 [7]: < 4.00
- pIC50 [8]: 5.40

SMILES: NS(=O)(=O)c1ccc(C#CCCN2CCC(Cc3ccccc3)CC2)cc1
- pIC50 [1]: 7.00
- pIC50 [2]: 4.66
- pIC50 [3]: < 4.00
- IC50 [4]: 1.4 µM
- pIC50 [5]: 6.51

SMILES: Nc1ccc(C#CCCN2CCC(Cc3ccccc3)CC2)cc1
- pIC50 [1]: 6.10
- IC50 [9]: 1 µM
- pIC50 [8]: 6.37

SMILES: Oc1ccc(C#CCCN2CCC(Cc3ccccc3)CC2)cc1
- pIC50 [1]: 6.54
- pIC50 [6]: < 4.00
- IC50 [9]: 0.58 µM
- pIC50 [8]: 6.77

SMILES: CC(=O)Nc1ccc(C#CCCN2CCC(Cc3ccccc3)CC2)cc1
- pIC50 [1]: 7.00
- pIC50 [2]: < 4.00
- pIC50 [3]: < 4.00
- IC50 [4]: 1.1 µM
- pIC50 [5]: 6.59

SMILES: Cc1ccc(CC2CCN(CCC#Cc3ccc(N)cc3)CC2)cc1
- pIC50 [1]: 6.10
- pIC50 [6]: 4.12
- IC50 [9]: 1.2 µM
- pIC50 [7]: 4.57
- pIC50 [8]: 6.51

SMILES: CN(C)c1ccc(C#CCCN2CCC(Cc3ccccc3)CC2)cc1
- pIC50 [2]: < 4.00
- pIC50 [3]: < 4.00
- pIC50 [5]: 4.82

SMILES: CS(=O)(=O)Nc1ccc(C#CCCN2CCC(Cc3ccccc3)CC2)cc1
- pIC50 [1]: 6.70
- pIC50 [2]: < 4.00
- pIC50 [3]: < 4.00
- IC50 [4]: 1.2 µM
- pIC50 [5]: 6.62

SMILES: Cc1ccc(CC2(O)CCN(CCC#Cc3ccc(N)cc3)CC2)cc1
- pIC50 [1]: 5.00
- pIC50 [6]: 4.17
- IC50 [9]: 85 µM
- pIC50 [7]: < 4.00
- pIC50 [8]: 6.43

SMILES: NC(=O)c1ccc(C#CCCN2CCC(Cc3ccccc3)CC2)cc1
- pIC50 [2]: < 4.00
- pIC50 [3]: < 4.00
- pIC50 [5]: 5.70
